Compound activity as filed in PubChem.
The entries come from a sample that favours hits as a whole.
ABCB1 inh – ABCB1 efflux pump inhibitors, primary screen, cell-based, multiplex, flow cytometry, ABCG2 counter-screen. ATP-dependent translocase ABCB1 (Homo sapiens), P08183. CCRF-Adr cells, JC-1 efflux. inhibition, % at 6.6 µM. 190,000 compounds, 0.067% hits; in the data active means inhibition above about 40%;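 further: higher value means more JC-1 retained so stronger ABCB1 efflux block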
Lmaj promast – Leishmania major promastigote growth inhibition, primary screen | Leishmania major promastigotes, resazurin fluorescence viability | 200,000 compounds, 9% hits | AID 1063, 2008 | inhibition, % at 10 µM;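 further: promastigotes grown with compound for 44 hours at 28 °C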
PKD1 inh – inhibitors of human PKD1 kinase, biochemical, fluorescence polarization. PKD1 kinase fluorescence polarization assay. inhibition, % (no concentration beside the values). 200,000 compounds, 0.056% hits. AID 797, 2007
GSH fluor – compound fluorescence on glutathione beads, profiling panel, artefact control, biophysical, 488/530 nm, flow cytometry. GSH beads flow cytometry, compound fluorescence 488/530 nm; stronger effect = higher value. fluorescence (KMESF) at 10 µM. 190,000 compounds, 0.25% hits; in the data active means fluorescence above about 89;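 further: glutathione beads carrying GST-tagged Bcl family fusion proteins plus one bare bead set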
Avidin bead fluor – green autofluorescence of compounds with avidin beads – biophysical, 488/530 nm, flow cytometry, artefact control, profiling panel; compound fluorescence 488/530 nm; stronger effect = higher value; fluorescence (KMESF) at 10 µM; 220,000 compounds, 0.38% hits; AID 1775, 2009; in the data active means fluorescence above about 47
ABCG2 inh – ABCG2 efflux pump inhibitors, primary screen, multiplex with ABCB1, IgMXP3 cells, flow cytometry; Broad substrate specificity ATP-binding cassette transporter ABCG2 (Homo sapiens), Q9UNQ0; inhibition, % at 6.6 µM; JC-1 efflux; 190,000 compounds, 0.1% hits; AID 1325, 2008;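 active means inhibition above 80%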
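Test system: IgMXP3 (ABCG2) plus far-red-tagged CCRF-Adr (ABCB1) cells. Reagent: JC-1 dye as substrate. Timing: 10 min exposure at 25 °C with rotation, no wash. Measured by: flow cytometric JC-1 green MFI at 530 nm. Read-out: percent efflux inhibition, scaled nicardipine 100% to DMSO 0%. Control set: nicardipine and DMSO wells.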
Numbers stand for hits; n = inactive; x = no result given. Unless noted, no stated cut-off is given here; in the data, active means inhibition above about 50%; inactive means the rest.

SMILES	ABCB1 inh	Lmaj promast	PKD1 inh	GSH fluor	Avidin bead fluor	ABCG2 inh
O=C(c1ccc(F)cc1)C(CCCCCC(CN1CCOCC1)C(=O)c1ccc(F)cc1)CN1CCOCC1 (centres undefined)	n	99	n	n	185	n
O=C(Nc1ccc(Cl)cc1)Nc1ccc(N2CCCC2)c(S(=O)(=O)Nc2ccccc2Cl)c1	n	100	n	n	n	n
Cc1cc(N)n2ncc(-c3ccccc3)c2n1	n	n	n	n	n	n
Cn1c(=O)n(C)c2cc(/C=C3/SC(=O)N(CC(=O)N4CCOCC4)C3=O)ccc21	n	n	n	n	n	n
COC(=O)c1ccc2c(=O)sc(N3CCC(C(N)=O)CC3)nc2c1	n	n	n	n	n	n
C=CCN1C(=O)/C(=C/C=C2/N(CC)c3ccc(S(=O)(=O)N(C)C)cc3N2CC)SC1=S	n	n	n	n	n	n
CC(=O)c1c(C)[nH]c(C(=O)Nc2ccc(C)c(S(=O)(=O)N(C)C)c2)c1C	n	n	n	n	n	n
CS(=O)(=O)N1CCN(c2ccc(NC(=O)c3ccc([N+](=O)[O-])o3)cc2)CC1	n	95	n	n	n	n
COC(=O)c1cc(C(=O)Nc2ccc(C)cn2)cc([N+](=O)[O-])c1	n	n	n	n	x	n
CC1CC(C)CN(CC(C)(C)NS(=O)(=O)c2ccccc2)C1 (centres undefined)	n	88.9	n	n	n	n
COc1ccc(OCC(=O)Nc2ccc3nc(C)sc3c2)cc1	n	n	n	n	n	n
COCCSc1nc2sc3c(c2c(=O)n1-c1ccccc1)CCN(C)C3	n	100	n	n	n	n
Oc1ccc(-c2nc3ccc4ccccc4c3c3c2CCC3)cc1O	n	n	n	n	n	n
Cc1ccc2nc(Cl)c(CN(C(=O)c3cnccn3)C3CCCCC3)cc2c1	n	53	n	n	n	n
CC(=O)Nc1ccc(OC(=O)C(CCS(C)(=O)=O)N2C(=O)c3ccccc3C2=O)cc1 (centres undefined)	n	90.8	n	n	n	n
CN(Cc1ccccc1)C(=O)c1nc2ccccn2c1CN1CCC(N2CCOCC2)CC1	x	x	x	x	n	x
CCCCCCOc1ccc(NC(=O)CC2C(=O)N(CC)C(=S)N2Cc2ccco2)cc1 (centres undefined)	n	66	n	n	n	n
CC(=O)Nc1ccccc1Nc1cc(C#N)c(C#N)cc1[N+](=O)[O-]	x	96.7	n	x	x	x
Cc1ccc(S(=O)(=O)NC(=O)NCc2ccccc2)cc1	n	n	n	n	n	n
Cc1snc(SCC(=O)c2ccc(Cl)cc2)c1C#N	n	99.4	n	n	n	n
CCN1CCN(C(=O)c2ccc(CN(c3ccccc3)S(=O)(=O)c3ccccc3)cc2)CC1	n	80	n	n	n	n
COc1ccc(NC(=O)c2ccc3c(c2)OCO3)cc1Cl	n	n	n	n	n	n
COc1ccc(CCN=c2c([N+](=O)[O-])nn(-c3cccc(C)c3)n2O)cc1OC	n	n	n	n	n	n
CC(C)C(=O)NC(NC(=O)C(C)C)c1ccc([N+](=O)[O-])cc1	n	n	n	n	n	n
CCc1nnc(NC(=O)c2ccc(S(=O)(=O)N3CCc4ccccc4C3)cc2)s1	n	n	n	n	n	n
SMILES	ABCB1 inh	Lmaj promast	PKD1 inh	GSH fluor	Avidin bead fluor	ABCG2 inh
CN(C)S(=O)(=O)N1CCCC(C(=O)c2ccc(-c3ccccc3)cc2)C1 (centres undefined)	n	n	n	n	n	n
Cc1cc(C)c2nc(NNC(=O)c3ccc(S(=O)(=O)N4CCc5ccccc5C4)cc3)sc2c1	n	99	n	n	n	n
O=C1c2cccc3cccc(c23)C(=O)N1CCN1CCN(CC(O)COc2ccc3ccccc3c2)CC1 (centres undefined)	n	81	n	n	n	n
COc1ccc(CC(=O)NNC(=O)c2cnccn2)cc1	n	n	n	n	n	n
O=C(Cn1cnc2cc([N+](=O)[O-])ccc2c1=O)Nc1cccc2ccccc12	x	x	x	x	n	x
O=C(Cn1nc(CNc2ccc(Cl)cc2)[n+]2c1CCCCC2)c1ccc(Br)cc1	n	59	n	n	n	n
O=C(NNc1cc(N2CCOCC2)nc(N2CCOCC2)n1)c1ccc(Cl)cc1Cl	n	n	n	n	n	n
Cc1[nH]c2ccccc2c1C(=O)C(=O)N1CCCc2ccccc21	n	n	n	n	n	n
CCc1nccn1S(=O)(=O)c1ccc(OC)c(C)c1C	n	n	n	n	n	n
Cc1cc(C)cc(N=c2c([N+](=O)[O-])nn(-c3ccc4c(c3)OCCO4)n2O)c1	n	85	n	n	n	n
COC(=O)c1cccc(-c2ccc(C(c3c(C)[nH][nH]c3=O)c3c(C)[nH][nH]c3=O)o2)c1	n	92	n	n	n	n
C=CCn1c(=S)sc2c(=O)[nH]cnc21	x	x	x	x	n	x
COc1cc(CNCc2ccccn2)ccc1OCc1cccc(Cl)c1	n	99	n	n	n	n
CCN(c1ccccc1)S(=O)(=O)c1ccc(C(=O)Oc2ccc(C(C)=O)cc2)cc1	n	50	n	n	n	n
COc1ccc2nc(NC(=O)CNS(=O)(=O)c3cccs3)sc2c1	n	89	n	n	n	n
